Active and inactive are the calls of the source. The calls are words filed in the database; no cut-off is given here.
Experiments:
[1] = biological target: Nicotinamide phosphoribosyltransferase (Mus musculus, UniProt Q99KQ4); assay: Inhibition of recombinant mouse NAMPT expressed in bacterial expression system using nicotinamide as substrate after 1 hr by fluorescence based NMNAT-3 enzyme coupled assay
[2] = system: SH-SY5Y; assay: Cytotoxicity against human SH-SY5Y cells assessed as reduction in cell viability after 56 hrs by MTT assay; assay type: functional, cell-based
[3] = system: Liver; assay: Drug level in Wistar Han rat liver microsomes treated with N-(biphenyl-2-yl)-8-(4-(pyridin-3-yl)-1H-1,2,3-triazol-1-yl)octanamide after 60 mins by LC-ESI-MS analysis; assay type: ADME, microsome
[4] = system: Liver; assay: Drug level in human liver microsomes treated with N-(biphenyl-2-yl)-8-(4-(pyridin-3-yl)-1H-1,2,3-triazol-1-yl)octanamide after 60 mins by LC-ESI-MS analysis; assay type: ADME, microsome
[5] = system: Liver; assay: Stability in Wistar Han rat liver microsomes after 60 mins by LC-ESI-MS analysis; assay type: ADME, microsome; settings: 1 h
[6] = Drug metabolism in human liver microsomes assessed as mixed function oxidase mediated compound cleavage by measuring compound remaining after 60 mins in presence of NADPH-regenerating system by LC-UV analysis; assay type: ADME; settings: read-out: Stability
Outline: (§1)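 Substrate at 50 μM final, with rat or human liver microsomes at 1.0 mg/ml protein, in 50 mM Tris-HCl pH 7.4. Mix held 3.3 mM MgCl2, 1% acetonitrile and an NADPH-regenerating system (1.3 mM β-NADP, 3.3 mM glucose 6-phosphate, 0.4 U/ml G6PDH). Shaken 60 min at 37 °C, stopped with ice-cold acetonitrile. LC-UV gave % residual substrate versus a no-microsome control, mean of two replicates.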

[7] = biological target: Nicotinamide phosphoribosyltransferase (Homo sapiens, UniProt P43490); assay: Inhibition of NAMPT in human Jurkat T cells assessed as reduction in NAD levels; assay type: cell-based
[8] = Volume of distribution in athymic Nu/Nu Harlan mouse at 10 mg/kg, iv administered as single dose up to 24 hrs by LC-ESI-MS analysis; assay type: ADME, organism-based; settings: in vivo
[9] = Drug metabolism in Wistar Han rat liver microsomes assessed as mixed function oxidase mediated compound cleavage by measuring compound remaining after 60 mins in presence of NADPH-regenerating system by LC-UV analysis; assay type: ADME; settings: read-out: Stability; outline: as §1
[10] = Clearance in athymic Nu/Nu Harlan mouse at 10 mg/kg, iv administered as single dose up to 24 hrs by LC-ESI-MS analysis; assay type: ADME, organism-based; settings: in vivo
[11] = system: A2780; assay: Antitumor activity against human A2780 cells xenografted in athymic nu/nu Harlan mouse assessed as reduction in tumor growth at 10 mg/kg, ip bid administered for 8 consecutive days; assay type: functional, organism-based
[12] = system: Liver; assay: Stability in human liver microsomes assessed as mixed function oxidase mediated compound cleavage after 60 mins in presence of NADPH-regenerating system by LC-UV analysis; assay type: ADME, microsome; settings: 1 h; outline: as §1
[13] = Stability in Wistar Han rat liver microsomes assessed as mixed function oxidase mediated compound cleavage after 60 mins in presence of NADPH-regenerating system by LC-UV analysis; assay type: ADME; settings: 1 h; outline: as §1
[14] = system: Liver; assay: Stability in human liver microsomes after 60 mins by LC-ESI-MS analysis; assay type: ADME, microsome; settings: 1 h
[15] = AUC in athymic Nu/Nu Harlan mouse at 10 mg/kg, iv administered as single dose up to 24 hrs by LC-ESI-MS analysis; assay type: ADME, organism-based; design: time < 24 hr, dose 10 mg/kg, route intravenous; settings: in vivo
[16] = Half life in athymic Nu/Nu Harlan mouse at 10 mg/kg, iv administered as single dose up to 24 hrs by LC-ESI-MS analysis; assay type: ADME, organism-based; settings: in vivo
[17] = system: Liver; assay: Drug metabolism in human liver microsomes assessed as pyridine N-oxidation after 60 mins in presence of NADPH-regenerating system by LC-UV analysis; assay type: ADME, microsome; settings: 1 h
Outline: (§2)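 Metabolites were characterized by LC-ESI-MSn on supernatants of 60 min, 37 °C incubations. Each used 50 μM substrate with rat or human liver microsomes (1.0 mg/ml protein) in 50 mM Tris-HCl pH 7.4 with 3.3 mM MgCl2, 1% acetonitrile and an NADPH-regenerating system. Reactions were quenched with cold acetonitrile and centrifuged.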

[18] = system: A2780; assay: Cytotoxicity against human A2780 cells assessed as reduction in cell viability; assay type: functional, cell-based
[19] = system: Liver; assay: Drug metabolism in Wistar Han rat liver microsomes assessed as pyridine N-oxidation after 60 mins in presence of NADPH-regenerating system by LC-UV analysis; assay type: ADME, microsome; settings: 1 h; outline: as §2
[20] = system: Mus musculus; assay: In vivo inhibition of NAMPT in DNBS-induced BALB/c mouse colitis model assessed as reduction in loss of body weight at 20 mg/kg, ip bid administered for 3 days post DNBS challenge; assay type: functional, organism-based
[21] = system: Mus musculus; assay: In vivo inhibition of NAMPT in DNBS-induced BALB/c mouse colitis model assessed as reduction in erosion at 20 mg/kg, ip bid administered for 3 days post DNBS challenge; assay type: functional, organism-based
[22] = system: Mus musculus; assay: In vivo inhibition of NAMPT in DNBS-induced BALB/c mouse colitis model assessed as reduction in hemorrhagic ulcerations at 20 mg/kg, ip bid administered for 3 days post DNBS challenge; assay type: functional, organism-based
[23] = system: Mus musculus; assay: In vivo inhibition of NAMPT in DNBS-induced BALB/c mouse colitis model assessed as reduction in neutrophil infiltration by measuring myeloperoxidase levels at 20 mg/kg, ip bid administered for 3 days post DNBS challenge by ELISA; assay type: functional, organism-based
[24] = system: Mus musculus; assay: In vivo inhibition of NAMPT in DNBS-induced BALB/c mouse colitis model assessed as reduction in mucosal congestion at 20 mg/kg, ip bid administered for 3 days post DNBS challenge; assay type: functional, organism-based
[25] = system: Liver; assay: Drug metabolism in human liver microsomes assessed as pyridine N-oxidation by measuring biphenyl-2-carboxamide formation after 60 mins in presence of NADPH-regenerating system by LC-UV analysis; assay type: ADME, microsome; settings: 1 h; outline: as §2
[26] = system: Liver; assay: Drug metabolism in Wistar Han rat liver microsomes assessed as pyridine N-oxidation by measuring 7-(4-(pyridin-3-yl)-1H-1,2,3-triazol-1-yl)heptanoic acid formation after 60 mins in presence of NADPH-regenerating system by LC-UV analysis; assay type: ADME, microsome; outline: as §2
[27] = system: Liver; assay: Drug metabolism in human liver microsomes assessed as pyridine N-oxidation by measuring 7-(4-(pyridin-3-yl)-1H-1,2,3-triazol-1-yl)heptanoic acid formation after 60 mins in presence of NADPH-regenerating system by LC-UV analysis; assay type: ADME, microsome; outline: as §2
[28] = system: Liver; assay: Drug metabolism in Wistar Han rat liver microsomes assessed as pyridine N-oxidation by measuring biphenyl-2-carboxamide formation after 60 mins in presence of NADPH-regenerating system by LC-UV analysis; assay type: ADME, microsome; settings: 1 h; outline: as §2
[29] = Homo sapiens, SH-SY5Y, 56 h, read-out: EC50

Sequence of Nicotinamide phosphoribosyltransferase (Mus musculus, UniProt Q99KQ4) (Q99KQ4 whole entry): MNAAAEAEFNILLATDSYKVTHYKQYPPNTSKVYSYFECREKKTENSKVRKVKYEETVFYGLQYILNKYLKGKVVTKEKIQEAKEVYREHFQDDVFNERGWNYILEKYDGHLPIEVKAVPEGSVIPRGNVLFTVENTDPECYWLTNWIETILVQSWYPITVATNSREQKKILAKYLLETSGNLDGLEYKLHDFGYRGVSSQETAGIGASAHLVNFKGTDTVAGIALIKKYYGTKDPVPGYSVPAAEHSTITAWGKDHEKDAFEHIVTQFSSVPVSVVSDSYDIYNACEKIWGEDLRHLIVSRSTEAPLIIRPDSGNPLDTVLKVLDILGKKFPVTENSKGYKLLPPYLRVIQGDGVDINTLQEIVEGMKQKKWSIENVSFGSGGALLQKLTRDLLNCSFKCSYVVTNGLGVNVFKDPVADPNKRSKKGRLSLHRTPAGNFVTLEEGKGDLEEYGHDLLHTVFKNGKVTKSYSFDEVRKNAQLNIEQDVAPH
Sequence of Nicotinamide phosphoribosyltransferase (Homo sapiens, UniProt P43490) (P43490 whole entry): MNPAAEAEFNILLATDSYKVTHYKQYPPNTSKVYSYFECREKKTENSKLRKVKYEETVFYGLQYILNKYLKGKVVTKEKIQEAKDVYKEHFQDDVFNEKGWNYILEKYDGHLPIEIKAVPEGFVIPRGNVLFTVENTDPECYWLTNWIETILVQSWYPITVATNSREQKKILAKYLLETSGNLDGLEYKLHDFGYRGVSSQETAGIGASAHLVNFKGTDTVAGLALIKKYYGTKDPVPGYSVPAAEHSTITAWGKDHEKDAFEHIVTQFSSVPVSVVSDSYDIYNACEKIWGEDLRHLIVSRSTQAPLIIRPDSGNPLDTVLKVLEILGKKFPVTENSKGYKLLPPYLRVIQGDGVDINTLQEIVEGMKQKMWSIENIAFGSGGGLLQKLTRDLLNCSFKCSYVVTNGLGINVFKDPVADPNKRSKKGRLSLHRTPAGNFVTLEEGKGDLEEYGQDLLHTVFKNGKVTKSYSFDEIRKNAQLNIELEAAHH

c1ccc(-c2ccccc2OCCc2ccc(Cn3cc(-c4cccnc4)nn3)cc2)cc1
IC50 ([1]; read-out: IC50): 15.6 nM
EC50 [2, 29]: 2.4 nM

O=C(CCCCCCCc1nnc(-c2cccnc2)o1)Nc1ccccc1-c1ccccc1
EC50 [2, 29]: 370 nM

c1ccc(-c2ccccc2-n2cc(CCCCCCCn3cc(-c4cccnc4)nn3)nn2)cc1
EC50 [2, 29]: 55.1 nM

O=S(=O)(NCCCCCCCCn1cc(-c2cccnc2)nn1)c1ccccc1Br
EC50 [2, 29]: 171 nM

O=S(=O)(NCCCCCCn1cc(-c2cccnc2)nn1)c1ccccc1-c1ccccc1
EC50 [2, 29]: 100 nM

c1ccc(-c2ccccc2-c2cn(CCCCCCCc3cn(-c4cccnc4)nn3)nn2)cc1
EC50 [2, 29]: 84.2 nM

c1ccc(-c2ccccc2CNCCCCCCCCn2cc(-c3cccnc3)nn2)cc1
EC50 [2, 29]: 205 nM

O=C(CCCCCCCc1cnc(-c2cccnc2)s1)Nc1ccccc1-c1ccccc1
EC50 [2, 29]: 5250 nM

O=C(CCCCCCCc1nnc(-c2cccnc2)[nH]1)Nc1ccccc1-c1ccccc1
IC50 ([1]; read-out: IC50): 269 nM
EC50 [2, 29]: 82.9 nM

O=S(=O)(NCCCCCCCn1cc(-c2cccnc2)nn1)c1ccccc1-c1ccccc1
EC50 [2, 29]: 99.2 nM

c1ccc(-c2ccccc2OCCCCCCCCn2cc(-c3cccnc3)nn2)cc1
IC50 ([1]; read-out: IC50): 25.4 nM
EC50 [2, 29]: 8.2 nM

c1ccc(-c2ccccc2CNCCCCCCn2cc(-c3cccnc3)nn2)cc1
EC50 [2, 29]: 202 nM

Nc1ccccc1-c1ccccc1
Drug metabolism [3]: Metabolite_Detected
Drug metabolism [4]: Metabolite_Detected

O=C(O)CCCCCCCn1cc(-c2cccnc2)nn1
Drug metabolism [3]: Metabolite_Detected
Drug metabolism [4]: Metabolite_Detected

c1ccc(-c2ccccc2-c2cn(CCCCCCCn3cc(-c4cccnc4)nn3)nn2)cc1
Stability [5]: Stable
IC50 ([1]; read-out: IC50): 8.1 nM
remaining at 1 h [6]: 87%
IC50 [7]: 7.8 nM
Vd [8]: 9.4 L/kg
remaining at 1 h [9]: 47%
clearance [10]: 74 mL/min/kg
inhibition [11]: inactive
Stability [12]: Stable
EC50 [2, 29]: 9.1 nM
Stability [13]: Stable
Stability [14]: Stable
AUC at 24 h [15]: 2250 ng·h/mL
half-life [16]: 1.48 h
Drug metabolism [17]: Metabolite_Detected
IC50 [18]: 5.8 nM
Drug metabolism [19]: Metabolite_Detected

O=S(=O)(NCCCCCCn1cc(-c2cccnc2)nn1)c1ccccc1Br
EC50 [2, 29]: 175 nM

O=S(=O)(NCCCCCCCCn1cc(-c2cccnc2)nn1)c1ccccc1-c1ccccc1
IC50 ([1]; read-out: IC50): 47 nM
EC50 [2, 29]: 12.6 nM

c1ccc(-c2ccccc2OCc2ccc(CCn3cc(-c4cccnc4)nn3)cc2)cc1
EC50 [2, 29]: 160 nM

O=C(NCCCCCCCn1cc(-c2cccnc2)nn1)Nc1ccccc1-c1ccccc1
IC50 ([1]; read-out: IC50): 32.4 nM
EC50 [2, 29]: 7 nM

O=C(NCCCCCCCCn1cc(-c2cccnc2)nn1)Nc1ccccc1-c1ccccc1
EC50 [2, 29]: 154 nM

O=C(CCCCCCCc1cc(-c2cccnc2)on1)Nc1ccccc1-c1ccccc1
IC50 ([1]; read-out: IC50): 49.9 nM
EC50 [2, 29]: 59.8 nM

C[C@@H]1C[C@H]2[C@@H]3CCC4=CC(=O)C=C[C@]4(C)[C@@]3(F)[C@@H](O)C[C@]2(C)[C@@]1(O)C(=O)CO
inhibition [20]: Active
inhibition [21]: Active
inhibition [22]: Active
inhibition [23]: Active
inhibition [24]: Active

c1ccc(-c2ccccc2-c2cn(CCCCCCCCn3cc(-c4cccnc4)nn3)nn2)cc1
EC50 [2, 29]: 74.5 nM

c1ccc(-c2ccccc2OCCCc2ccc(-n3cc(-c4cccnc4)nn3)cc2)cc1
EC50 [2, 29]: 71 nM

O=C(NCCCCCCCCn1cc(-c2cccnc2)nn1)c1ccccc1-c1ccccc1
EC50 [2, 29]: 194 nM

c1ccc(-c2ccccc2Oc2ccc(CCCn3cc(-c4cccnc4)nn3)cc2)cc1
EC50 [2, 29]: > 500 nM

O=C(Nc1ccccc1-c1ccccc1)OCCCCCCn1cc(-c2cccnc2)nn1
EC50 [2, 29]: 34 nM

O=C(NCCCCCCCn1cc(-c2ccc[n+]([O-])c2)nn1)c1ccccc1-c1ccccc1
IC50 [1]: Not Active
Drug metabolism [25]: Metabolite_Detected
Drug metabolism [26]: Metabolite_Detected
Drug metabolism [27]: Metabolite_Detected
EC50 ([2]; sh-sy5y): Not Active
Drug metabolism [28]: Metabolite_Detected

O=C(NCCCCCCn1cc(-c2cccnc2)nn1)c1ccccc1-c1ccccc1
EC50 [2, 29]: 22.2 nM

O=C(NCCCCCCn1cc(-c2cccnc2)nn1)Nc1ccccc1-c1ccccc1
EC50 [2, 29]: 43 nM

O=C(Nc1ccccc1-c1ccccc1)OCCCCCCCn1cc(-c2cccnc2)nn1
EC50 [2, 29]: 36 nM

[O-][n+]1cccc(-c2cn(CCCCCCOc3ccccc3-c3ccccc3)nn2)c1
IC50 [1]: Not Active
Drug metabolism [25]: Metabolite_Detected
Drug metabolism [26]: Metabolite_Detected
Drug metabolism [27]: Metabolite_Detected
EC50 ([2]; sh-sy5y): Not Active
Drug metabolism [28]: Metabolite_Detected

c1ccc(-c2ccccc2-c2cn(CCCCCCn3cc(-c4cccnc4)nn3)nn2)cc1
EC50 [2, 29]: 36.6 nM

c1ccc(-c2ccccc2-n2cc(CCCCCCCc3cn(-c4cccnc4)nn3)nn2)cc1
EC50 [2, 29]: > 500 nM

c1ccc(-c2ccccc2OCCCCCCCn2cc(-c3cccnc3)nn2)cc1
IC50 ([1]; read-out: IC50): 31.3 nM
EC50 [2, 29]: 15 nM

O=S(=O)(NCCCCCCCn1cc(-c2cccnc2)nn1)c1ccccc1Br
EC50 [2, 29]: 162 nM

O=C(CCCCCCCc1cc(-c2cccnc2)[nH]n1)Nc1ccccc1-c1ccccc1
EC50 [2, 29]: 384 nM

c1ccc(-c2ccccc2CNCCCCCCCn2cc(-c3cccnc3)nn2)cc1
EC50 [2, 29]: 237 nM

O=C(Nc1ccccc1-c1ccccc1)OCCCCCCCCn1cc(-c2cccnc2)nn1
EC50 [2, 29]: 255 nM

— ChEMBL document CHEMBL4007408, “Identification of Novel Triazole-Based Nicotinamide Phosphoribosyltransferase (NAMPT) Inhibitors Endowed with Antiproliferative and Antiinflammatory Activity” (J Med Chem, 2017)
